Test results published in ChEMBL document CHEMBL4312015, “Design, synthesis and 3D-QSAR analysis of novel thiopyranopyrimidine derivatives as potential antitumor agents inhibiting A549 and Hela cancer cells” (Eur J Med Chem, 2020).
The source made the active and inactive calls. The rule behind the calls is not given here.

How the values were obtained:
A549 [1] = test: Antiproliferative activity against human A549 cells assessed as inhibition of cell growth after 72 hrs by MTT assay; format: functional, cell-based; conditions: A549, 72 h
Summary of the method: (§1)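 Cell lines from the Chinese Academy of Sciences cell collection, grown in 96-well plates with a range of compound concentrations for 72 h. Viability read by MTT, with AZD9291 as positive control. IC50 values are averages of three determinations per the methods section; table footnotes state an average of two separate determinations.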

HeLa [2] = test: Antiproliferative activity against human HeLa cells assessed as inhibition of cell growth after 72 hrs by MTT assay; format: functional, cell-based; summary of the method: as §1
[3] = target: T1, Epidermal growth factor receptor (Homo sapiens, UniProt P00533); test: Inhibition of wildtype EGFR (unknown origin) using biotin as substrate in presence of ATP by mobility shift assay based ELISA
[4] = target: Epidermal growth factor receptor (Homo sapiens, UniProt P00533, L858R/T790M); test: Inhibition of EGFR T790M/L858R double mutant (unknown origin) using biotin as substrate in presence of ATP by mobility shift assay based ELISA
Homo sapiens = species on record: Homo sapiens; test: Selectivity ratio of IC50 for wildtype EGFR (unknown origin) to IC50 for EGFR T790M/L858R double mutant (unknown origin) by mobility shift assay based ELISA
NCI-H1975 [5] = test: Antiproliferative activity human NCI-H1975 cells harboring EGFR T790M/L858R double mutant assessed as inhibition of cell growth at 10 uM after 72 hrs by MTT assay relative to control; format: functional; conditions: NCI-H1975, 72 h
Summary of the method: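 H1975 cells exposed to compound at a single 10 uM concentration. Growth inhibition rate read by MTT after 72 h in 96-well plates, with AZD9291 as positive control. Values are an average of two separate determinations.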

NCI-H1975 [6] = test: Antiproliferative activity against human NCI-H1975 cells harboring EGFR T790M/L858R double mutant assessed as inhibition of cell growth after 72 hrs by MTT assay; format: functional, cell-based; conditions: NCI-H1975, 72 h; summary of the method: as §1
A549 [7] = test: Induction of apoptosis in human A549 cells assessed as viable cells at 0.057 uM after 24 hrs by AnnexinV-FITC/propidium iodide staining based FACSCalibur flow cytometry analysis (reference value: 94.42 %); format: functional; conditions: A549, 24 h, read-out: Activity
A549 [8] = test: Induction of apoptosis in human A549 cells assessed as early apoptotic cells at 0.057 uM after 24 hrs by AnnexinV-FITC/propidium iodide staining based FACSCalibur flow cytometry analysis (reference value: 3.51 %); format: functional
A549 [9] = test: Induction of apoptosis in human A549 cells assessed as late apoptotic cells at 0.057 uM after 24 hrs by AnnexinV-FITC/propidium iodide staining based FACSCalibur flow cytometry analysis (reference value: 1.74 %); format: functional
A549 [10] = test: Induction of apoptosis in human A549 cells assessed as necrotic cells at 0.057 uM after 24 hrs by AnnexinV-FITC/propidium iodide staining based FACSCalibur flow cytometry analysis (reference value: 0.33 %); format: functional
A549 [11] = test: Cell cycle arrest in human A549 cells assessed as accumulation at G0/G1 phase at 0.057 uM after 24 hrs by propidium iodide staining based FACSCalibur flow cytometry analysis (reference value: 74.31 %); format: functional
Summary of the method: (§2)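 A549 cells seeded in 6-well plates for 24 h, then treated for 24 h; vehicle was 0.1% DMSO. Cells were harvested as single-cell suspensions, fixed in 70% ice-cold ethanol for 12 h, and stained with propidium iodide. DNA content was measured by flow cytometry. AZD9291 at 0.462 uM was included as reference.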

A549 [12] = test: Cell cycle arrest in human A549 cells assessed as accumulation at S phase at 0.057 uM after 24 hrs by propidium iodide staining based FACSCalibur flow cytometry analysis (reference value: 22.24 %); format: functional; summary of the method: as §2
A549 [13] = test: Cell cycle arrest in human A549 cells assessed as accumulation at G2/M phase at 0.057 uM after 24 hrs by propidium iodide staining based FACSCalibur flow cytometry analysis (reference value: 3.45 %); format: functional; summary of the method: as §2
HeLa [14] = test: Inhibition of EFGR protein expression in human HeLa cells after 24 hrs by Western blot analysis; format: functional, cell-based
Summary of the method: (§3)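 HeLa cells treated for 24 h with graded compound concentrations, with AZD9291 as positive control. Whole-cell lysates were made in RIPA buffer and protein measured by BCA. Equal protein was run on 10% SDS-PAGE, transferred to PVDF on ice, and probed for EGFR, p-EGFR and GAPDH.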

[15] = target: T1, Epidermal growth factor receptor; test: Inhibition of EFGR phosphorylation in human HeLa cells at 0.1 to 10 uM after 24 hrs by Western blot analysis; format: cell-based; summary of the method: as §3

T1 sequence (P00533 whole entry): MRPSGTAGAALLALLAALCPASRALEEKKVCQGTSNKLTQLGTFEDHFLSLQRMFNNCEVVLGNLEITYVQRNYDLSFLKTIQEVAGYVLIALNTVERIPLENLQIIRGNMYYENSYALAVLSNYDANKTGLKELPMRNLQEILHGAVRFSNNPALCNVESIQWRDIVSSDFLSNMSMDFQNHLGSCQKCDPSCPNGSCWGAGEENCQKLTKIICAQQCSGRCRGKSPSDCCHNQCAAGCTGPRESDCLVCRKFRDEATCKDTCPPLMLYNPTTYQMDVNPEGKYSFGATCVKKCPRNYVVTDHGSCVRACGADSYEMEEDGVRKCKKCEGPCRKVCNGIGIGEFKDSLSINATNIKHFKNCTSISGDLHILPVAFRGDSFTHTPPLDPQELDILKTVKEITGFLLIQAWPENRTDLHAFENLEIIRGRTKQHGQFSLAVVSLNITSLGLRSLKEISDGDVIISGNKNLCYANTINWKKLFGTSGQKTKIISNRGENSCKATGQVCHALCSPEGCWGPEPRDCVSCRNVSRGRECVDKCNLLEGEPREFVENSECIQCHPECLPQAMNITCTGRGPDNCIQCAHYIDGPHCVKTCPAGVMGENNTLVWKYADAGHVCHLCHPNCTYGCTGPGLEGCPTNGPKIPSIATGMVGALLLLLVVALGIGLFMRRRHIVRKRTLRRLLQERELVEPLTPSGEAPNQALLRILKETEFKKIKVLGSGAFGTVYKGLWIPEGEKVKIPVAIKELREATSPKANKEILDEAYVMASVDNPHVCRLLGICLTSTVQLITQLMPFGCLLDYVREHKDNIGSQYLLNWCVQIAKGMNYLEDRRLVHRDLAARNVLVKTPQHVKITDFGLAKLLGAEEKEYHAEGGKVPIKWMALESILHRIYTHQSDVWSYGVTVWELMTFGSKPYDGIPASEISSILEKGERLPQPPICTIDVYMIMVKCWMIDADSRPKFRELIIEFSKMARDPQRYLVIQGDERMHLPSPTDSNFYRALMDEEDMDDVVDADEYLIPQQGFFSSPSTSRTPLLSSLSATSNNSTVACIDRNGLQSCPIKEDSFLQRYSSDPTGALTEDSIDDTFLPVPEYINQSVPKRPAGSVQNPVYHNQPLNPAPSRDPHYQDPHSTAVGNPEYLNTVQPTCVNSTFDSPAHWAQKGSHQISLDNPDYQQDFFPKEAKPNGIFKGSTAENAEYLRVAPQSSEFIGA
Sequence of Epidermal growth factor receptor (Homo sapiens, UniProt P00533, L858R/T790M) (P00533 25-1210 T790M/L858R limits assumed): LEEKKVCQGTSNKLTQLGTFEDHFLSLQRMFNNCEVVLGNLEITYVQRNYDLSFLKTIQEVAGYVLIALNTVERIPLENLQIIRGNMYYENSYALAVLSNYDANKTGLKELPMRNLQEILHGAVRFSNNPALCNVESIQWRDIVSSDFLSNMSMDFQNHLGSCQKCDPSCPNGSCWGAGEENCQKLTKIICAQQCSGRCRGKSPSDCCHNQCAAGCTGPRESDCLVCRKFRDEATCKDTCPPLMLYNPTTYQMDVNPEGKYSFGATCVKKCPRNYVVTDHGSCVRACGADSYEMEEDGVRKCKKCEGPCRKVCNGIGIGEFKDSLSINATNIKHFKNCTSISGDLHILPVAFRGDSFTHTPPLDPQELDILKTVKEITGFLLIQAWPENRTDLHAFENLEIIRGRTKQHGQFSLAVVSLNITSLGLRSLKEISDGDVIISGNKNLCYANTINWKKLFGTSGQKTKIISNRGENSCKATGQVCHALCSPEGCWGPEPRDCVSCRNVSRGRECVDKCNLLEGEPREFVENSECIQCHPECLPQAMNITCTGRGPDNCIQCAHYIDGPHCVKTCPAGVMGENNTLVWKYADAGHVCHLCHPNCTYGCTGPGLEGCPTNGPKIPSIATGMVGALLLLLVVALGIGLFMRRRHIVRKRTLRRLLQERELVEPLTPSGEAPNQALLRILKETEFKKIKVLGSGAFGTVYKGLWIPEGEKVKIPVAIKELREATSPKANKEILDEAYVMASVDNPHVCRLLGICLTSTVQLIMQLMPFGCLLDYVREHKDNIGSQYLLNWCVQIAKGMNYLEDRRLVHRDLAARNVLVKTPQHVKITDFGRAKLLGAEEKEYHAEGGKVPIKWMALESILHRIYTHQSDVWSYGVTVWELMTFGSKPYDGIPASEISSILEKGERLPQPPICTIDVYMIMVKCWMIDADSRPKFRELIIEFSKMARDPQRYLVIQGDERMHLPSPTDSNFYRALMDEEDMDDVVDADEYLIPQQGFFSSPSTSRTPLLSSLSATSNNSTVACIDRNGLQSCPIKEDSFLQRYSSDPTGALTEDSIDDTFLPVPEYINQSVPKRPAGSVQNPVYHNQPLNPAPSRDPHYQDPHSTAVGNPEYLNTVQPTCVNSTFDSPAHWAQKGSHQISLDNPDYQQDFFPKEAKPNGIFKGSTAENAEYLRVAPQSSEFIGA

- IC50 (A549 [1]): 57 nM
- IC50 (HeLa [2]; read-out: IC50): 104 nM
- IC50 (HeLa [2]; read-out: pIC50 (converted)): 104 nM
- IC50 [3]: > 2000 nM
- IC50 [4]: 16 nM
- Ratio IC50 (Homo sapiens): > 125
- IC50 (NCI-H1975 [6]): 916 nM
- inhibition [15]: inactive
Compound: CCC/C=C\C(=O)Nc1cc(Nc2nc3c(c(-c4cn(C)c5ccccc45)n2)CS(=O)(=O)CC3)c(OC)cc1N(C)CCN(C)C
- inhibition at 10 µM (NCI-H1975 [5]): 99.5%
- viability at 0.057 µM (A549 [7]): 88.1%
- Activity (A549 [8]): 5.87%
- Activity (A549 [9]): 5.92%
- Activity (A549 [10]): 0.08%
- Activity (A549 [11]): 69.17%
- Activity (A549 [12]): 20.2%
- Activity (A549 [13]): 10.63%
- inhibition (HeLa [14]): Dose-dependent effect
